For 18 compounds, GI50 results are on record in ChEMBL document CHEMBL1158368, “Synthesis of novel 3-(aryl)benzothieno[2,3-c]pyran-1-ones from Sonogashira products and intramolecular cyclization: Antitumoral activity evaluation” (2009).

By GI50 is commonly meant the concentration at which growth is held to half of that of the control.

Common to all, as to assay type: functional
Assay [1] concerns MCF7. Nature of the assay: Cytotoxicity against human MCF7 cells after 48 hrs by SRB assay. To be noted: MCF7, 48 h. The essentials: (§1)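 Cells were seeded at 1.5 × 10⁵ cells/mL (MCF-7 and SF-268) so growth stayed exponential, attached overnight, then were exposed to compound for 48 h at 37 °C in humidified 5% CO₂. Untreated controls received DMSO vehicle at up to 0.25%. Cells were fixed in situ and stained with SRB; the bound dye was solubilized and read at 492 nm. GI₅₀ (50% inhibition of net growth) came from dose–response curves, run in duplicate.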
A general note: The SRB assay estimates cell density from bound dye.

For assay [2], the system named is NCI-H460. The assay can be described thus: Cytotoxicity against human NCI-H460 cells after 48 hrs by SRB assay. To be noted: NCI-H460, 48 h. A digest of the protocol:
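NCI-H460 cells were plated at 0.75 × 10⁴ cells/mL to keep growth exponential, left overnight to attach, and treated for 48 h at 37 °C in humidified 5% CO₂, with DMSO vehicle controls at up to 0.25%. Readout was SRB staining of in-situ-fixed cells, with solubilized dye measured at 492 nm. GI₅₀ (50% net growth inhibition) came from dose–response curves in duplicate.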

The test system of assay [3] is CNS cell. The assay can be described thus: Cytotoxicity against human CNS cells after 48 hrs by SRB assay. The essentials:
as §1

Bounds are passed on as bounds.

In the case of `COc1ccc(-c2cc3c(sc4ccccc43)c(=O)o2)cc1`, the GI50 in assay [1], in assay [2] and in assay [3] was > 75 µM each time.

Take `COc1ccc(-c2oc(=O)c3sc4ccccc4c3c2I)cc1`: the GI50 in assay [1], in assay [2] and in assay [3] was > 150 µM each time.

For `COC(=O)c1sc2ccccc2c1C#Cc1ccccc1`, the GI50 amounted to 71.6 µM in assay [1], 58.9 µM in assay [2] and 64.7 µM in assay [3].

`COc1ccc2c(c1)sc1c(=O)oc(-c3ccc(F)cc3)c(I)c12`: the 50% growth inhibitory concentration (GI50) in assay [1], in assay [2] and in assay [3] was > 150 µM throughout.

Consider `COC(=O)c1sc2cc(OC)ccc2c1C#Cc1ccccc1`, for which the concentration for 50% growth inhibition (GI50) in assay [1] came to 79.6 µM; in assay [2] it was 42.3 µM; in assay [3], 54.9 µM.

With `COc1cccc2c1C(=O)c1c(O)c3c(c(O)c1C2=O)C[C@@](O)(C(=O)CO)C[C@@H]3O[C@H]1C[C@H](N)[C@H](O)[C@H](C)O1` [DOXORUBICIN], the GI50 in assay [1] stood at 0.0428 µM; in assay [2] it was 0.094 µM; in assay [3], 0.094 µM.

As for `O=c1oc(-c2ccc(F)cc2)c(I)c2c1sc1ccccc12`, the GI50 came to 25.2 µM in assay [1], 35.8 µM in assay [2] and 20.7 µM in assay [3].

For the compound `COC(=O)c1sc2ccccc2c1C#Cc1ccc(OC)cc1`, the figures for the GI50 in assay [1], in assay [2] and in assay [3] were 90.6 µM, 103 µM and > 150 µM, respectively.

On to `COC(=O)c1sc2cc(OC)ccc2c1C#Cc1ccc(F)cc1`, for which the GI50 in assay [1] came out at 12.6 µM; in assay [2], 10.1 µM; in assay [3], 20.9 µM.

As for `O=c1oc(-c2ccccc2)cc2c1sc1ccccc12`, the GI50 in assay [1], in assay [2] and in assay [3] was > 112 µM throughout.

On to `COC(=O)c1sc2cc(OC)ccc2c1C#Cc1ccccc1F`, for which the GI50 in assay [1] stood at 11.4 µM; in assay [2] it was 10.3 µM; in assay [3], 7.2 µM.

In the case of `COC(=O)c1sc2ccccc2c1C#Cc1ccc(F)cc1`, the GI50 in assay [1] was 60.6 µM; in assay [2], 56.2 µM; in assay [3], 76.1 µM.

Consider `COc1ccc2c(c1)sc1c(=O)oc(-c3ccc(F)cc3)cc12`, for which the GI50 turned out to be 109 µM in assay [1], 118 µM in assay [2] and 28.9 µM in assay [3].

For `O=c1oc(-c2ccc(F)cc2)cc2c1sc1ccccc12`, the GI50 in assay [1], in assay [2] and in assay [3] was > 25 µM each time.

`O=c1oc(-c2ccccc2F)cc2c1sc1ccccc12`: the GI50 in assay [1] came out at 19.4 µM; in assay [2], 15.5 µM; in assay [3], 12.4 µM.

On to `COC(=O)c1sc2ccccc2c1C#Cc1ccccc1F`, for which the GI50 in assay [1] was 40.9 µM; in assay [2], 30.2 µM; in assay [3] it was 25.7 µM.

In the case of `COc1ccc2c(c1)sc1c(=O)oc(-c3ccccc3F)c(I)c12`, the results for the GI50 in assay [1], in assay [2] and in assay [3] were 11.9 µM, 10.9 µM and 11.3 µM, respectively.

On to `COc1ccc2c(c1)sc1c(=O)oc(-c3ccccc3)cc12`, for which the GI50 in assay [1], in assay [2] and in assay [3] was > 75 µM throughout.
